# Target: Signal transducer and activator of transcription 3 (Homo sapiens, UniProt P40763)
# Test: Competitive binding affinity to Stat3 SH2 domain (unknown origin) using 5-FAM-GpYLPQTV-NH2 as probe assessed as phosphopetide complex formation after 30 mins by fluorescence polarization assay
# In short: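 Fluorescence polarization. Recombinant STAT protein was incubated with the 5-FAM-GpYLPQTV-NH2 peptide probe and inhibitor for 30 min. Polarized fluorescence was plotted against inhibitor concentration, and IC50 was obtained by fitting a dose-response curve.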
# Sequence of Signal transducer and activator of transcription 3 (P40763 whole entry, the tested form may be a part): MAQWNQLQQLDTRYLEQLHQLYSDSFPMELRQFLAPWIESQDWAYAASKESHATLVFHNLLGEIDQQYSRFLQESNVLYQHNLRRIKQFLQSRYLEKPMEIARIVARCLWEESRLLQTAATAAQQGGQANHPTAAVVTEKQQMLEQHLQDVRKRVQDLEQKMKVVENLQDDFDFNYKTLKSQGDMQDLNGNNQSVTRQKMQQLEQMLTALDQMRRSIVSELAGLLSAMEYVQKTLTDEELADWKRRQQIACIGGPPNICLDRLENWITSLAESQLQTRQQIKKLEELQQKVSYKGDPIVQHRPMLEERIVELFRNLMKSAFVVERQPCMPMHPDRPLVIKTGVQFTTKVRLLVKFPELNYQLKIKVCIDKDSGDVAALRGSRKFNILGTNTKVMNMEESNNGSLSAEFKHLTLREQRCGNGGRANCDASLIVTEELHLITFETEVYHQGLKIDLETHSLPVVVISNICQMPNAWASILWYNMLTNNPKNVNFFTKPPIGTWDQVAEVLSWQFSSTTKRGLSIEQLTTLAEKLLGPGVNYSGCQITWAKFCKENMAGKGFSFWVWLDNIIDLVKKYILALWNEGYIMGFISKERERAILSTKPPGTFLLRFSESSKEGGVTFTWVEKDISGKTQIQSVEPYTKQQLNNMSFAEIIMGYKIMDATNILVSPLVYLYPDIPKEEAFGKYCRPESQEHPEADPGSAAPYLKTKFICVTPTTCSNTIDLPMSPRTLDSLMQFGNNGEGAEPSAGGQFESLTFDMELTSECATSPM
row,Structure (SMILES),IC50
1,Cc1ccc(S(=O)(=O)N(CC(=O)N(Cc2ccc(C3CCCCC3)cc2)c2ccc(C(=O)O)c(O)c2)Cc2ccccc2Cl)cc1,15.8 µM
2,O=C(O)c1ccc(N(Cc2ccc(C3CCCCC3)cc2)C(=O)CN(Cc2ccccc2)S(=O)(=O)c2c(F)c(F)c(F)c(F)c2F)cc1O,14.4 µM
3,O=C(O)c1ccc(N(Cc2ccc(C3CCCCC3)cc2)C(=O)CN(Cc2cccc(F)c2)S(=O)(=O)c2c(F)c(F)c(F)c(F)c2F)cc1O,17.8 µM
4,O=C(O)c1ccc(N(Cc2ccc(C3CCCCC3)cc2)C(=O)CN(Cc2ccc(Cl)cc2)S(=O)(=O)c2c(F)c(F)c(F)c(F)c2F)cc1O,13.8 µM
5,Cc1ccc(S(=O)(=O)N(CC(=O)N(Cc2ccc(C3CCCCC3)cc2)c2ccc(C(=O)O)c(O)c2)Cc2ccccc2)cc1,14.4 µM
6,O=C(O)c1ccc(N(Cc2ccc(C3CCCCC3)cc2)C(=O)CN(Cc2cccc(OC(F)(F)F)c2)S(=O)(=O)c2c(F)c(F)c(F)c(F)c2F)cc1O,17.8 µM
7,O=C(O)c1ccc(N(Cc2ccc(C3CCCCC3)cc2)C(=O)CN(Cc2cc(F)c(F)c(F)c2F)S(=O)(=O)c2c(F)c(F)c(F)c(F)c2F)cc1O,12.4 µM
8,CCCN(CC(=O)N(Cc1ccc(C2CCCCC2)cc1)c1ccc(C(=O)O)c(O)c1)S(=O)(=O)c1ccc(C)cc1,17.8 µM
9,O=C(O)c1ccc(N(Cc2ccc(C3CCCCC3)cc2)C(=O)CN(Cc2ccc(OC(F)(F)F)cc2)S(=O)(=O)c2c(F)c(F)c(F)c(F)c2F)cc1O,21.6 µM
10,COC(=O)c1cccc(CN(CC(=O)N(Cc2ccc(C3CCCCC3)cc2)c2ccc(C(=O)O)c(O)c2)S(=O)(=O)c2c(F)c(F)c(F)c(F)c2F)c1,30.8 µM
11,Cc1ccc(S(=O)(=O)N(CC(=O)N(Cc2ccc(C3CCCCC3)cc2)c2ccc(C(=O)O)c(O)c2)Cc2ccccc2C#N)cc1,22.6 µM
12,Cc1ccc(S(=O)(=O)N(CC(N)=O)CC(=O)N(Cc2ccc(C3CCCCC3)cc2)c2ccc(C(=O)O)c(O)c2)cc1,> 50 µM
13,Cc1cccc(CN(CC(=O)N(Cc2ccc(C3CCCCC3)cc2)c2ccc(C(=O)O)c(O)c2)S(=O)(=O)c2c(F)c(F)c(F)c(F)c2F)c1,14.6 µM
14,Cc1ccc(S(=O)(=O)N(CC(=O)N(Cc2ccc(C3CCCCC3)cc2)c2ccc(C(=O)O)c(O)c2)Cc2cc(F)c(F)c(F)c2F)cc1,22.2 µM
15,Cc1ccc(S(=O)(=O)N(CC(=O)N(Cc2ccc(C3CCCCC3)cc2)c2ccc(C(=O)O)c(O)c2)Cc2cccnc2)cc1,> 50 µM
16,Cc1ccc(S(=O)(=O)N(CC(=O)N(Cc2ccc(C3CCCCC3)cc2)c2ccc(C(=O)O)c(O)c2)Cc2c(F)cc(F)c(F)c2F)cc1,15.4 µM
17,Cc1ccc(S(=O)(=O)N(CC(=O)N(Cc2ccc(C3CCCCC3)cc2)c2ccc(C(=O)O)c(O)c2)Cc2ccncc2)cc1,46.6 µM
18,Cc1ccc(CN(CC(=O)N(Cc2ccc(C3CCCCC3)cc2)c2ccc(C(=O)O)c(O)c2)S(=O)(=O)c2c(F)c(F)c(F)c(F)c2F)cc1,14.4 µM
19,O=C(O)c1ccc(N(Cc2ccc(C3CCCCC3)cc2)C(=O)CN(Cc2ccccc2F)S(=O)(=O)c2c(F)c(F)c(F)c(F)c2F)cc1O,28 µM
20,O=C(O)c1ccc(N(Cc2ccc(C3CCCCC3)cc2)C(=O)CN(Cc2c(F)cc(F)c(F)c2F)S(=O)(=O)c2c(F)c(F)c(F)c(F)c2F)cc1O,17.6 µM
21,Cc1ccc(CN(CC(=O)N(Cc2ccc(C3CCCCC3)cc2)c2ccc(C(=O)O)c(O)c2)S(=O)(=O)c2ccc(C)cc2)cc1,> 50 µM
22,Cc1ccc(S(=O)(=O)N(CC(=O)N(Cc2ccc(C3CCCCC3)cc2)c2ccc(C(=O)O)c(O)c2)Cc2ccc(OC(F)(F)F)cc2)cc1,11.8 µM
23,O=C(O)c1ccc(N(Cc2ccc(C3CCCCC3)cc2)C(=O)CN(Cc2cccc(Cl)c2)S(=O)(=O)c2c(F)c(F)c(F)c(F)c2F)cc1O,18.2 µM
24,Cc1ccc(S(=O)(=O)N(CC(=O)N(Cc2ccc(C3CCCCC3)cc2)c2ccc(C(=O)O)c(O)c2)Cc2ccc(N)cc2)cc1,20.8 µM
25,Cc1ccc(S(=O)(=O)N(CC(=O)N(Cc2ccc(C3CCCCC3)cc2)c2ccc(C(=O)O)c(O)c2)Cc2c(F)c(F)cc(F)c2F)cc1,22.8 µM
26,Cc1ccc(S(=O)(=O)N(CC(=O)N(Cc2ccc(C3CCCCC3)cc2)c2ccc(C(=O)O)c(O)c2)Cc2cccc(C#N)c2)cc1,12.4 µM
27,O=C(O)c1ccc(N(Cc2ccc(C3CCCCC3)cc2)C(=O)CN(Cc2c(F)c(F)cc(F)c2F)S(=O)(=O)c2c(F)c(F)c(F)c(F)c2F)cc1O,16.6 µM
28,COC(=O)c1ccccc1CN(CC(=O)N(Cc1ccc(C2CCCCC2)cc1)c1ccc(C(=O)O)c(O)c1)S(=O)(=O)c1c(F)c(F)c(F)c(F)c1F,17.4 µM
29,O=C(O)c1ccc(N(Cc2ccc(C3CCCCC3)cc2)C(=O)CN(Cc2ccc(F)cc2)S(=O)(=O)c2c(F)c(F)c(F)c(F)c2F)cc1O,17.6 µM

# Second part, the compound after the results:
row,IC50,Structure (SMILES)
1,8.6 µM,Cc1ccc(S(=O)(=O)N(CC(=O)N(Cc2ccc(C3CCCCC3)cc2)c2ccc(C(=O)O)c(O)c2)Cc2ccc(C#N)cc2)cc1
2,9 µM,Cc1ccc(S(=O)(=O)N(CC(=O)N(Cc2ccc(C3CCCCC3)cc2)c2ccc(C(=O)O)c(O)c2)Cc2cccc(F)c2)cc1
3,7.2 µM,Cc1ccc(S(=O)(=O)N(CC(=O)N(Cc2ccc(C3CCCCC3)cc2)c2ccc(C(=O)O)c(O)c2)Cc2ccccc2OC(F)(F)F)cc1
4,5 µM,Cc1ccc(S(=O)(=O)N(CC(=O)N(Cc2ccc(C3CCCCC3)cc2)c2ccc(C(=O)O)c(O)c2)Cc2cccc([N+](=O)[O-])c2)cc1
5,11 µM,Cc1ccc(S(=O)(=O)N(CC(=O)N(Cc2ccc(C3CCCCC3)cc2)c2ccc(C(=O)O)c(O)c2)Cc2ccc(F)cc2C(F)(F)F)cc1
6,10.6 µM,Cc1ccc(S(=O)(=O)N(CC(=O)N(Cc2ccc(C3CCCCC3)cc2)c2ccc(C(=O)O)c(O)c2)Cc2ccccc2F)cc1
7,11 µM,O=C(O)c1ccc(N(Cc2ccc(C3CCCCC3)cc2)C(=O)CN(Cc2ccccc2Cl)S(=O)(=O)c2c(F)c(F)c(F)c(F)c2F)cc1O
8,7.6 µM,Cc1ccc(S(=O)(=O)N(CC(=O)N(Cc2ccc(C3CCCCC3)cc2)c2ccc(C(=O)O)c(O)c2)Cc2ccc(F)cc2)cc1
9,5 µM,Cc1ccc(S(=O)(=O)N(CC(=O)N(Cc2ccc(C3CCCCC3)cc2)c2ccc(C(=O)O)c(O)c2)Cc2ccc3ccccc3c2)cc1
10,10 µM,Cc1ccc(S(=O)(=O)N(CC(=O)N(Cc2ccc(C3CCCCC3)cc2)c2ccc(C(=O)O)c(O)c2)Cc2ccccc2[N+](=O)[O-])cc1
11,9.6 µM,Cc1ccc(S(=O)(=O)N(CC(=O)N(Cc2ccc(C3CCCCC3)cc2)c2ccc(C(=O)O)c(O)c2)Cc2ccc(SC(F)(F)F)cc2)cc1
12,10.2 µM,O=C(O)c1ccc(N(Cc2ccc(C3CCCCC3)cc2)C(=O)CN(Cc2ccccc2OC(F)(F)F)S(=O)(=O)c2c(F)c(F)c(F)c(F)c2F)cc1O
13,6.2 µM,Cc1ccc(S(=O)(=O)N(CC(=O)N(Cc2ccc(C3CCCCC3)cc2)c2ccc(C(=O)O)c(O)c2)Cc2ccc(Cl)cc2)cc1
14,7.6 µM,CCOC(=O)c1ccc(CN(CC(=O)N(Cc2ccc(C3CCCCC3)cc2)c2ccc(C(=O)O)c(O)c2)S(=O)(=O)c2ccc(C)cc2)cc1
15,8 µM,Cc1ccc(S(=O)(=O)N(CC(=O)N(Cc2ccc(C3CCCCC3)cc2)c2ccc(C(=O)O)c(O)c2)Cc2cccc(OC(F)(F)F)c2)cc1
16,5.2 µM,Cc1ccc(S(=O)(=O)N(CC(=O)N(Cc2ccc(C3CCCCC3)cc2)c2ccc(C(=O)O)c(O)c2)Cc2cccc(C)c2)cc1
17,11.6 µM,COC(=O)c1ccc(CN(CC(=O)N(Cc2ccc(C3CCCCC3)cc2)c2ccc(C(=O)O)c(O)c2)S(=O)(=O)c2ccc(C)cc2)cc1
18,11 µM,Cc1ccc(S(=O)(=O)N(CC(=O)N(Cc2ccc(C3CCCCC3)cc2)c2ccc(C(=O)O)c(O)c2)Cc2ccc([N+](=O)[O-])cc2)cc1

# — ChEMBL document CHEMBL2429859, “Inhibiting aberrant signal transducer and activator of transcription protein activation with tetrapodal, small molecule Src homology 2 domain binders: promising agents against multiple myeloma” (J Med Chem, 2013)
